Here are results for ten compounds from ChEMBL document CHEMBL5360543, “Designed multiple ligands for the treatment of type 2 diabetes mellitus and its complications: Discovery of (5-arylidene-4-oxo-2-thioxothiazolidin-3-yl)alkanoic acids active as novel dual-targeted PTP1B/AKR1B1 inhibitors” (Eur J Med Chem, 2023).

Data set [1] has as its target T1, Tyrosine-protein phosphatase non-receptor type 1 (Homo sapiens) (UniProt P18031).
T1 sequence (whole entry): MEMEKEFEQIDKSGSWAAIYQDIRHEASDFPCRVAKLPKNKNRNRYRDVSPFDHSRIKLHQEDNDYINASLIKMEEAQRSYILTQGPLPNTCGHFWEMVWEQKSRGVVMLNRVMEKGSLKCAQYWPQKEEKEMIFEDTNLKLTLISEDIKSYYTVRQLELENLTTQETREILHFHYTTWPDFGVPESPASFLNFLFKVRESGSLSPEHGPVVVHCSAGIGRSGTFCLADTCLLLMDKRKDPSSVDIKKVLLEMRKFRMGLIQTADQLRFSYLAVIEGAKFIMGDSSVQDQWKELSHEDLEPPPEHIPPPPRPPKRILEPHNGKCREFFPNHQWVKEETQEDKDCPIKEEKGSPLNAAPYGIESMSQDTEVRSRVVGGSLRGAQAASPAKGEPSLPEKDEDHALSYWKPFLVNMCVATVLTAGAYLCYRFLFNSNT
As to the kind of experiment: Inhibition of N-terminal polyHis-tagged human PTP1B1 (1 to 303 residues) expressed in Escherichia coli BL21(DE3)pLysS assessed as enzyme residual activity using pNPP as substrate at 5 uM by spectrophotometric analysis. A digest of the protocol:
(§1)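 His-tagged human PTP1B (1–303) from E. coli BL21(DE3)pLysS, assayed in 0.075 M β,β-dimethylglutarate pH 7.0 with 1 mM EDTA, 0.1 mM DTT and pNPP. Reaction stopped with 0.1 M KOH; p-nitrophenol read at 400 nm. IC50 from 15–16 inhibitor concentrations in triplicate, normalized to control, fitted by nonlinear regression. Single-point residual activity at 5 µM.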

Data set [2] has as its target T2, Aldo-keto reductase family 1 member B1 (Homo sapiens, UniProt P15121). As to the kind of experiment: Inhibition of human recombinant AKR1B1 expressed in Escherichia coli BL21(DE3)pLysS using L-idose as substrate by NADPH oxidation based absorbance analysis.
Data set [3] concerns the target T3, Tyrosine-protein phosphatase non-receptor type 1 (Homo sapiens, UniProt P18031).
T3 sequence (P18031 whole entry): T1 sequence (whole entry)
Nature of the data set: Inhibition of N-terminal polyHis-tagged human PTP1B1 (1 to 303 residues) expressed in Escherichia coli BL21(DE3)pLysS using pNPP as substrate by spectrophotometric analysis. The procedure, abridged:
as §1

Data set [4] has as its target T4, Tyrosine-protein phosphatase non-receptor type 1 (Mus musculus) (UniProt P35821).
T4 sequence (whole entry): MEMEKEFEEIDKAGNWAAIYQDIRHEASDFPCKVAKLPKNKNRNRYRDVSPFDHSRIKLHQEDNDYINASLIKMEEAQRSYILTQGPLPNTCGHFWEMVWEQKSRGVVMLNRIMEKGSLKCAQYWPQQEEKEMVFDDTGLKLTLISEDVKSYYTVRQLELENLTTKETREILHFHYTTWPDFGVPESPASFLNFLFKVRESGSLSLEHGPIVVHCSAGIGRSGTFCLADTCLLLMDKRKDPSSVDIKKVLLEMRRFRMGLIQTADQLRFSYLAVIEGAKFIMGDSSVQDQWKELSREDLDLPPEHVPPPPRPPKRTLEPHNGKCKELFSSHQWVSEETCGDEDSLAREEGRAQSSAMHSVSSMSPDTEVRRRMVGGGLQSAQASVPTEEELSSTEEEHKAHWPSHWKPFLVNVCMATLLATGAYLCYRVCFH
Nature of the data set: Inhibition of PTP1B in mouse C2C12 cells assessed as increase in Akt phosphorylation by measuring increase in ratio of pAkt to Akt at 20 uM treated for 15 mins by western blot analysis. It is filed as cell-based. The procedure, abridged:
(§2)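 C2C12 cells starved 24 h, then given 10 nM insulin, 20 µM compound, or both, for 15 min. Washed in cold PBS, lysed in 1X Laemmli buffer, run on SDS-PAGE, blotted to PVDF. Probed with antibodies to phospho-Akt and total Akt, with actin as loading control. Bands quantified; triplicate, mean ± SD (n = 3).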

In data set [5] the target is T5, Tyrosine-protein phosphatase non-receptor type 2 (Homo sapiens, UniProt P17706).
T5 sequence (P17706 whole entry): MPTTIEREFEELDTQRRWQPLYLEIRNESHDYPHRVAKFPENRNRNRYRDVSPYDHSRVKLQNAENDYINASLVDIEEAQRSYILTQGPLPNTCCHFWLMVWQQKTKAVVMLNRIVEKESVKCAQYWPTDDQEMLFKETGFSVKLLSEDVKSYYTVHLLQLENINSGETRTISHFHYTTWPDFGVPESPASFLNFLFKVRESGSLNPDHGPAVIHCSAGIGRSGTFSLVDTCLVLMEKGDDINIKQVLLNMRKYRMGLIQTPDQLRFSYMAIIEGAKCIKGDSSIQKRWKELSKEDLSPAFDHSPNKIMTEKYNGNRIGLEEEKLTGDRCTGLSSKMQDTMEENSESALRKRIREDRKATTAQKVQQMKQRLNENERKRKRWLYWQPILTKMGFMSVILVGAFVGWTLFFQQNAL
As to the kind of experiment: Inhibition of N-terminal polyHis-tagged human recombinant TC-PTPb (1 to 415 residues) expressed in Escherichia coli BL21(DE3)pLysS.

Data set [6] has as its target T4, Tyrosine-protein phosphatase non-receptor type 1 (Mus musculus). Nature of the data set: Inhibition of PTP1B in mouse C2C12 cells assessed as potentiation of insulin-induced Akt phosphorylation by measuring increase in ratio of pAkt to Akt at 20 uM treated for 15 mins in presence of insulin by western blot analysis. It is filed as cell-based. A digest of the protocol: as §2

A further data set concerns C2C12. As to the kind of experiment: Cytotoxicity against mouse C2C12 cells assessed as reduction in cell viability at 20 uM incubated for 24 hrs by MTT assay. The format is toxicity, cell-based. The following applies: c2c12, 24 h. A digest of the protocol: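 C2C12 myoblasts were differentiated for 96 h in DMEM with 2% horse serum, then held 24 h in complete medium with 20 µM compound, DMSO vehicle as control. MTT 0.5 mg/mL was added, cells lysed in DMSO, absorbance read, and values normalized to vehicle. Quadruplicate, mean ± SD (n = 4).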

The target in data set [7] is T3, Tyrosine-protein phosphatase non-receptor type 1. Nature of the data set: Mixed non-competitive inhibition of N-terminal polyHis-tagged human PTP1B1 (1 to 303 residues) expressed in Escherichia coli BL21(DE3)pLysS assessed as apparent dissociation constant for ESI complex using pNPP as substrate by Lineweaver-Burk plot analysis. The procedure, abridged: (§3)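 PTP1B initial pNPP hydrolysis rates measured at seven pNPP concentrations (0.5–25 mM) and at least three inhibitor concentrations, in triplicate. Data fitted to Michaelis–Menten; KM and Vmax dependence on inhibitor analysed by Lineweaver–Burk plots.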

Data set [8] shares this target. Nature of the data set: Mixed non-competitive inhibition of N-terminal polyHis-tagged human PTP1B1 (1 to 303 residues) expressed in Escherichia coli BL21(DE3)pLysS assessed as apparent dissociation constant for EI complex using pNPP as substrate by Lineweaver-Burk plot analysis. The procedure, abridged:
as §3

The target of data set [9] is T1, Tyrosine-protein phosphatase non-receptor type 1 (Homo sapiens). As to the kind of experiment: Reversible inhibition of N-terminal polyHis-tagged human PTP1B1 (1 to 303 residues) expressed in Escherichia coli BL21(DE3)pLysS using pNPP as substrate pretreated with enzyme for 60 mins followed by 400-fold dilution with buffer containing substrate and measured after 15 mins by spectrophotometric analysis. The settings on record: time 75.0 min. A digest of the protocol:
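PTP1B incubated 60 min at 37 °C with saturating inhibitor, then diluted 400-fold into assay buffer containing 2.5 mM pNPP. Stopped after 15 min with 0.2 M KOH; absorbance read at 400 nm. Normalized to enzyme diluted with DMSO; mean ± SEM (n = 3).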

Data set [10] deals with T2, Aldo-keto reductase family 1 member B1. As to the kind of experiment: Ratio of Ki for human recombinant AKR1B1 expressed in Escherichia coli BL21(DE3)pLysS assessed as apparent dissociation constant for EI complex to Ki for human recombinant AKR1B1 expressed in Escherichia coli BL21(DE3)pLysS assessed as apparent dissociation constant for ESI complex. A digest of the protocol:
(§4)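 AKR1B1 rates measured at varied L-idose concentrations with and without several inhibitor concentrations, then Lineweaver–Burk analysis. […] Tight binders fitted with the Morrison equation, KM for L-idose taken as 3.8 mM. At least three independent experiments.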

Data set [11] shares this target. As to the kind of experiment: Reversible inhibition of human recombinant AKR1B1 expressed in Escherichia coli BL21(DE3)pLysS assessed as recovery of enzyme activity using L-idose as substrate measured after extensive dialysis by NADPH oxidation based absorbance analysis. Also on record: scale not given: the % may be the effect or the level left.
The species named for another data set is Homo sapiens. As to the kind of experiment: Selectivity index, ratio of IC50 for inhibition of N-terminal polyHis-tagged human recombinant TC-PTPb (1 to 415 residues) expressed in Escherichia coli BL21(DE3)pLysS to IC50 for inhibition of N-terminal polyHis-tagged human PTP1B1 (1 to 303 residues) expressed in Escherichia coli BL21(DE3)pLysS.
Data set [12] has as its target T3, Tyrosine-protein phosphatase non-receptor type 1. As to the kind of experiment: Non-competitive inhibition of N-terminal polyHis-tagged human PTP1B1 (1 to 303 residues) expressed in Escherichia coli BL21(DE3)pLysS assessed as apparent dissociation constant for ESI complex using pNPP as substrate by Lineweaver-Burk plot analysis. The procedure, abridged: as §3

Data set [13] has as its target T2, Aldo-keto reductase family 1 member B1. As to the kind of experiment: Mixed non-competitive inhibition of human recombinant AKR1B1 expressed in Escherichia coli BL21(DE3)pLysS assessed as apparent dissociation constant for EI complex using L-idose as substrate by secondary plot analysis. A digest of the protocol:
as §4

Data set [14] shares this target. As to the kind of experiment: Mixed non-competitive inhibition of human recombinant AKR1B1 expressed in Escherichia coli BL21(DE3)pLysS assessed as apparent dissociation constant for ESI complex using L-idose as substrate by secondary plot analysis. The procedure, abridged: as §4
Data set [15] concerns the target T3, Tyrosine-protein phosphatase non-receptor type 1. Nature of the data set: Non-competitive inhibition of N-terminal polyHis-tagged human PTP1B1 (1 to 303 residues) expressed in Escherichia coli BL21(DE3)pLysS assessed as apparent dissociation constant for EI complex using pNPP as substrate by Lineweaver-Burk plot analysis. A digest of the protocol: as §3

Molecules are shown by their SMILES. The source made the active and inactive calls. The calls are words filed in the database; no cut-off is given here.

Turning to `O=C(O)CCN1C(=O)/C(=C/c2cccc(OCCCc3ccccc3)c2)SC1=S`, the Activity in data set [1] is 67.6%. In addition, the IC50 in [2] is 1200 nM.

`O=C(O)CCN1C(=O)/C(=C/c2cccc(OCCCOc3ccccc3)c2)SC1=S`: in data set [1], the Activity amounted to 77%. In addition, the IC50 in data set [2] was 2100 nM.

For `O=C(O)CN1C(=O)/C(=C/c2ccc(OCCCOc3ccccc3)cc2)SC1=S`, the Activity in data set [1] is 87.6%. Besides, the IC50 in [2] was 220 nM.

`O=C(O)CCN1C(=O)/C(=C/c2ccc(OCCCCc3ccccc3)cc2)SC1=S`: the IC50 worked out at 2900 nM in data set [3], 9100 nM in data set [5] and 60700 nM in [2]. Besides, the inhibition entry in data set [4], in data set [6] and in [9] was “Active” in each case. Moreover, the Activity result in the data set with C2C12 is “Non-Toxic”. Besides, the figures for the Ki in [7] and in [8] were 2400 nM and 600 nM, respectively.

Take `O=C(O)CCN1C(=O)/C(=C/c2ccc(OCCCc3ccccc3)cc2)SC1=S`: in [1], the Activity came out at 99.8%. For the same compound, the IC50 in data set [2] was 38200 nM.

As to `O=C(O)CN1C(=O)/C(=C/c2cccc(OCCCc3ccccc3)c2)SC1=S`, the Activity in data set [1] came to 81%. The IC50 in [2] was determined as 50 nM.

Consider `O=C(O)CN1C(=O)/C(=C/c2cccc(OCCCOc3ccccc3)c2)SC1=S`, for which the Activity in data set [1] is 100%. In addition, the IC50 in [2] came to 80 nM.

As to `O=C(O)CCN1C(=O)/C(=C/c2ccc(OCCCOc3ccccc3)cc2)SC1=S`, in data set [1], the Activity came to 74.4%. Moreover, the IC50 in data set [2] was found to be 3900 nM.

As to `O=C(O)CN1C(=O)/C(=C/c2ccc(OCCCc3ccccc3)cc2)SC1=S`, in [1], the Activity was 79%. For the same compound, in data set [2], the IC50 turned out to be 260 nM.

Take `O=C(O)CN1C(=O)/C(=C/c2ccc(OCCCCc3ccccc3)cc2)SC1=S`: the Ratio Ki in data set [10] was 2. Also, the values for the IC50 in data set [3], in data set [5] and in [2] were 4000 nM, 193000 nM and 330 nM, respectively. The inhibition result in data set [4] and in data set [6] was “inactive” in each case. Further, the Activity in data set [11] is more than 90%; in the data set on C2C12, “Non-Toxic”. In the data set filed under Homo sapiens, the Ratio IC50 was determined as 48. The Ki in [12] came out at 17500 nM; in data set [13], 1300 nM; in [14] it was 410 nM; in data set [15], 12100 nM. Also, the inhibition entry in [9] is “Active”.
